# Assay results of several laboratories.
# Each line is one published result; the experiments were not run side by side.
# Target: Tyrosine-protein kinase SYK (SYK, Homo sapiens, UniProt P43405)
Compound,observed,action,technique,concentration,endpoint,value
Nc1ncc(-c2nc(N3CCOCC3)nc(N3CCOCC3)n2)c(C(F)F)n1,binding,,competition with immobilised ligand,10 µM,remaining binding,61%
Cc1nn(C)cc1-c1nc2c(N3CCN(Cc4ccc(Cl)cc4)CC3)c(Cl)cnc2[nH]1,binding,,competition with immobilised ligand,1 µM,remaining binding,100%
Cn1cncc1[C@@](O)(COc1ccc(C#N)cc1-c1ccc(OC(F)(F)F)cc1)c1ccc(C#N)cc1,cell-free assay,,competition with immobilised ligand,1 µM,remaining binding,100%
COc1ncccc1-c1cnn2ccc(N3CCN(C(=O)OC(C)C)CC3)nc12,binding,,competition with immobilised ligand,1 µM,remaining binding,100%
Cn1cc(-c2cc(F)cc(N3CCn4c(cc5c4CCCC5)C3=O)c2CO)cc(Nc2ccc(N3CCN(C4COC4)CC3)cn2)c1=O,enzyme activity,inhibitor,,0.1 µM,inhibition,12%
C#Cc1n[nH]c2c(-c3cn([C@@H](C)c4ccccn4)c(=O)[nH]c3=O)cc(F)cc12,enzyme activity,inhibitor,,0.1 µM,inhibition,3.3%
Cn1cc(-c2cccc(N3CCc4c(sc5c4CC(C)(C)C5)C3=O)c2CO)cc(Nc2ccncn2)c1=O,enzyme activity,inhibitor,,1 µM,inhibition,0%
O=c1[nH]c2ccccc2n1C1CCN(Cc2ccc(-c3[nH]c4cc5ncnc5cc4nc3-c3ccccc3)cc2)CC1,cell-free assay,,,0.5 µM,remaining signal,97.9%
N#CC1(c2ccccn2)CCN(Cc2cc(C(=O)O)c(=O)n3ccccc23)CC1,cell-free assay,,competition with immobilised ligand,1 µM,remaining binding,92%
